Assay outcomes as filed in PubChem.
D1 mod: D1 CRE-luciferase signal change, two-sided – cell-based, HEK293 D1, dopamine EC30, D1 allosteric modulator project, primary screen; dopamine EC30 potentiation; actives deviate in either direction; B-score at 10 µM; hit rate 5.9% among 58,000; AID 641, 2007;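 active means luminescence count or its row- and column-corrected plate score outside the 99.7% band of the plate's sample wells, on either side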
PostGolgi yeast: phenotypic screen on post-Golgi transport, primary screen | inhibition, % at 10 µM | post-Golgi transport phenotypic cell assay | hit rate 0.9% among 98,000;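 further: yeast cells grown in 1536-well plates; yeast grown about 18 h at 30C before absorbance read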
PostGolgi ctrl: growth inhibition of yeast control strain, primary screen, counter-screen for post-Golgi transport modulator project; inhibition, % at 10 µM; hit rate 5% among 98,000; efflux-deficient yeast background strain, growth absorbance A615, 16 h; AID 738, 2007
Ecoli tolC: growth inhibitors of E. coli tolC mutant, primary screen, strain BW25113 ΔtolC::kan, 384-well; OD615; growth inhibition, % at 10 µM (by protocol); hit rate 2.2% among 65,000; AID 573, 2007;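 active means growth inhibition at or above a cutoff equal to the mean over every tested compound plus 3 SD, cut at about 60% in these data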;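 further: growth measured after 20 h incubation at 37 °C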
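Signal: optical density read at 615 nm; Assay system: E. coli ΔtolC::kan strain BW25113; Times: 20 h incubation with compound, 37 °C; Dosing: 10 µM final, single dose.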
hDAT+cocaine: changed hDAT dopamine uptake under cocaine IC80, either direction, primary screen, cocaine antagonist project, cell-based, LLC-PK1 hDAT, [14C]-dopamine uptake, MLSMR; Sodium-dependent dopamine transporter (Homo sapiens), Q01959; LLC-PK1 hDAT cells, [14C]-dopamine uptake with cocaine IC80; actives deviate in either direction; B-score at 10 µM; hit rate 1.3% among 110,000;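 active means Z score or B-score, a plate-position-corrected score, falls beyond the plate's 99.7% confidence bounds, in either direction; inactive means both scores lie inside the 99.7% bounds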
Target sequence (Q01959 whole entry, looked up): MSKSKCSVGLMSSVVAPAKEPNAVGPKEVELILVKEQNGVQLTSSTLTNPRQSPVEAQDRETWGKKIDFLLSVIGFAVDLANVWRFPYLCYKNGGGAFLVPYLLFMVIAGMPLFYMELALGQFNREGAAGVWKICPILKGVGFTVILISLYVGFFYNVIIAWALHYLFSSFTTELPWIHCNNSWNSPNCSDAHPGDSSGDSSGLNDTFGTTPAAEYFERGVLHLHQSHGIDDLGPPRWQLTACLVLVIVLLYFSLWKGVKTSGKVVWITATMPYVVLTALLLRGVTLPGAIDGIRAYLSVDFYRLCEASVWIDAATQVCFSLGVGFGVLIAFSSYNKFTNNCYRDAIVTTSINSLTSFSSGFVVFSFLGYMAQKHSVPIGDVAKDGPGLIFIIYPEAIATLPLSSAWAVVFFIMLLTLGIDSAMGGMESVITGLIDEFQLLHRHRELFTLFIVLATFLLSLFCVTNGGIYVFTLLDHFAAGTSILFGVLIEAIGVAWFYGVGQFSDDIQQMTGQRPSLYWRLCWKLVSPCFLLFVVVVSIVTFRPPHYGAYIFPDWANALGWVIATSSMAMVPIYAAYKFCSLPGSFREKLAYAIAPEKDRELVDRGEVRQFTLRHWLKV
E coli WT exp: growth inhibitors of wild-type E. coli, primary screen, strain BW25113, expanded library, OD600; OD600 absorbance; growth inhibition, % at 100 µM; hit rate 0.15% among 98,000; AID 710, 2007;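 active means growth inhibition above about 50% at one test dose, limit read from the data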;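 further: growth measured after 20 h incubation at 37 °C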
D1 mod confirm: D1 receptor positive allosteric modulators, retest, confirmation, cell-based, HEK293 D1, CRE-luciferase, duplicate; AID 642, 2007; hit rate 88% among 2,200; dopamine EC30 potentiation; hits give high values; shares compounds with D1 mod; luminescence at 10 µM;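 active means luminescence in either of two replicates above the same-plate mean plus 3 SD of the low-dose dopamine control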
D1 ag no DA: D1 receptor agonism without dopamine, confirmation, mechanism study for D1 allosteric modulator project, cell-based, HEK293 D1, CRE-luciferase, secondary assay 1 | shares compounds with D1 mod | AID 646, 2007 | luminescence at 10 µM | luminescence, no dopamine; hits give high values | hit rate 0.8% among 1,900; in the data active means luminescence above about 3900
Isoprot counter: counter-screen for D1 modulators: isoproterenol response in HEK293 cells; shares compounds with D1 mod; HEK293 D1 CRE-luciferase, isoproterenol EC30 counter-screen; calls only at 10 µM; hit rate 63% among 2,200; AID 647;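 active means luminescence in either replicate above plate mean of wells with a partly effective reference agonist dose plus 3 SD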;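 further: isoproterenol raises cAMP through native beta-adrenoceptor Gs so signal bypasses D1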
Large screens that a line does not name were inactive (follow-up assays come after a bar, where shown). Compounds with a hit are over-represented: about 9.3% of the library has one in this group of screens. Unless noted, no stated cut-off is given here; in the data, active means inhibition above about 30%; inactive means the rest.

COC(=O)CSc1nnc(CNC(=O)c2ccco2)n1-c1ccc(F)cc1	none
COc1cccc(NC2c3ccccc3C(=O)N2Cc2ccco2)c1 (stereo not drawn)	none
Cn1c(SCC(=O)NCCNC(=O)CSc2nnc(C(F)(F)F)n2C)nnc1C(F)(F)F	none (no result: D1 mod, Ecoli tolC)
CC(C)(C)OC(=O)CC[C@@H](C(=O)N1CCN(C(=O)OC(C)(C)C)CC1)n1cc(C(CO)NC(=O)OC(C)(C)C)nn1 (stereo partly drawn)	none (no result: D1 mod, PostGolgi yeast, PostGolgi ctrl, Ecoli tolC, E coli WT exp)
Cc1noc2nc(-c3cccs3)cc(-c3nnc4n3CCCCC4)c12	none (no result: PostGolgi yeast, PostGolgi ctrl, hDAT+cocaine, E coli WT exp)
CCOc1ccc(-c2noc(-c3ccncc3)n2)cc1OCC	D1 mod 11.1 | D1 ag no DA inactive | Isoprot counter active
Cc1nn(CC(O)COc2ccc3c(c2)CCC3)c(C)c1Br (stereo not drawn)	none (no result: D1 mod, Ecoli tolC)
CC(C)C(NC(=O)COc1ccccc1)C(=O)O (stereo not drawn)	none (no result: D1 mod, Ecoli tolC)
O=C(CCSCCc1ccccn1)Nc1ccc(Br)cn1	none (no result: D1 mod, Ecoli tolC)
CCC(C)(C)NC(=O)CN(C(=O)c1snc(C(N)=O)c1N)c1ccc2c(c1)OCCO2	D1 mod 6.58 | D1 mod confirm inactive | D1 ag no DA inactive | Isoprot counter inactive
CCS(=O)(=O)c1ccc2oc(SCC(=O)NC3CCCC(C)C3C)nc2c1 (stereo not drawn)	none (no result: D1 mod, Ecoli tolC)
CCOC(=O)CSc1nc2ccccc2c(=O)n1CC	none
COc1ccc(S(=O)(=O)N2CCSC2c2ccc(OC)c(OC)c2)cc1 (stereo not drawn)	D1 mod 4.17 | D1 mod confirm 10220 | D1 ag no DA inactive | Isoprot counter inactive
CN1C[C@@H]2C(c3ccc(C(F)(F)F)cc3)C3(c4cccnc4)CC2(C3)[C@H]1c1ccccc1 (stereo partly drawn)	none (no result: D1 mod, PostGolgi yeast, PostGolgi ctrl, Ecoli tolC, E coli WT exp)
CCC(=O)n1nc(-c2ccco2)nc1N	D1 mod 15 | D1 mod confirm 6080 | D1 ag no DA inactive | Isoprot counter inactive
Cc1c(NC(=O)CN2C(=O)c3ccccc3C2=O)c(=O)n(-c2ccccc2)n1C	D1 mod 3.73 | D1 mod confirm inactive | D1 ag no DA inactive | Isoprot counter inactive
C/C(Cl)=C/Cn1c(N2CCCC2)nc2c1c(=O)n(C)c(=O)n2C	D1 mod 8.5 | D1 mod confirm 7912 | Isoprot counter inactive
CC1CCCCN1c1nc(-c2ccncc2)nc2ccccc12 (stereo not drawn)	D1 mod 12.7, PostGolgi ctrl 73.3, Ecoli tolC 100.0 | D1 mod confirm 8444 | D1 ag no DA inactive | Isoprot counter active
CCOC(=O)c1ccc(Oc2nc(NC)nc(OC)n2)cc1	D1 mod 3.76 | D1 mod confirm 9704 | D1 ag no DA inactive | Isoprot counter active
COc1ccc(-c2csc3nc(C)n(-n4cccc4)c(=O)c23)cc1OC	D1 mod 4.9 | D1 mod confirm 6784 | D1 ag no DA inactive | Isoprot counter inactive
CCOc1ccc(-c2[nH]nc3c2C(c2ccc4c(c2)OCO4)C(C#N)=C(N)O3)cc1OC (stereo not drawn)	D1 mod 2.4 | D1 mod confirm 10328 | D1 ag no DA 10840 | Isoprot counter active
Cc1ccc(-c2cc(-c3ccc4c(c3)OCO4)c(C#N)c(N)n2)o1	D1 mod 5.87 (no result: Ecoli tolC) | D1 mod confirm 8720 | D1 ag no DA inactive | Isoprot counter inactive
CC(C)C1C(C#N)=C(N)Oc2n[nH]c(-c3cccs3)c21 (stereo not drawn)	D1 mod 3.6 | D1 mod confirm 8472 | D1 ag no DA inactive | Isoprot counter inactive
CN(C)c1nc(-c2ccccc2)c2cnn(Cc3ccccc3)c2n1	none
CN(C)C(CNC(=O)c1cccnc1Sc1ccccc1)c1ccco1 (stereo not drawn)	D1 mod 6.64 | D1 mod confirm 8824 | Isoprot counter active
COc1ccc(Cc2nnc(NC(=O)Cc3cccs3)s2)cc1OC	D1 mod 17.4 | D1 mod confirm 27116 | D1 ag no DA inactive | Isoprot counter active
COC(=O)c1ccc(C2NC(C(=O)O)CS2)cc1 (stereo not drawn)	none
N#Cc1nc(N2CCOCC2)nc(N2CCOCC2)n1	D1 mod 5.1 | D1 mod confirm 12340 | D1 ag no DA inactive | Isoprot counter active
O=C(Cn1cnc2c(nnn2-c2ccc(F)cc2)c1=O)N1CCCC1	none
COc1cc(CC(=O)Nc2ccc(S(=O)(=O)N(C)C)cc2)cc(OC)c1OC	none
Cc1ccc2nc(NC(=O)c3ccc(Cn4cc(Cl)cn4)o3)sc2c1	D1 mod 6.59 | D1 mod confirm inactive | D1 ag no DA inactive | Isoprot counter inactive
O=C(Oc1ccc2ccc(=O)oc2c1)N1CCOCC1	D1 mod 3.12 (no result: hDAT+cocaine) | D1 mod confirm inactive | D1 ag no DA inactive | Isoprot counter inactive
COc1cccc2c1C(CO)N1C(C#N)C3CC(C(=O)O)C(C1C2)N3C (stereo not drawn)	none (no result: D1 mod, PostGolgi yeast, PostGolgi ctrl, Ecoli tolC, E coli WT exp)
CCCCC(CC)Cn1c(N)c(C#N)c2nc3ccccc3nc21 (stereo not drawn)	none
CCOC(=O)c1cc(CC)sc1NC(=O)c1ccc(N2CCOCC2)c([N+](=O)[O-])c1	none (no result: D1 mod, Ecoli tolC)
CCCCCn1c(-c2ccco2)nc2nc3ccccc3nc21	D1 mod 12.1, Ecoli tolC 76.9 (no result: hDAT+cocaine) | D1 mod confirm 18024 | D1 ag no DA inactive | Isoprot counter active
CCOc1ccc(CCNS(=O)(=O)c2cccc3nsnc23)cc1OCC	D1 mod 18.9 | D1 mod confirm 19296 | D1 ag no DA inactive | Isoprot counter active
Cc1nnc(NCc2ccncc2)c2ccccc12	none (no result: D1 mod)
C=CCc1cccc(CNc2c(C)n(C)n(-c3ccccc3)c2=O)c1O	none
C=CCOc1c(Br)cc(CNn2nnnc2N)cc1OC	none
Cc1ccc(Nc2nc(N)nc(CC#N)n2)cc1	D1 mod 6.62 | D1 mod confirm 14616 | Isoprot counter active
CN1C(=O)COc2ccc(C(=O)c3oc4ccccc4c3-c3cnc4c(c3)COc3ccccc3-4)cc21	none (no result: D1 mod, PostGolgi yeast, PostGolgi ctrl, Ecoli tolC, E coli WT exp)
COC(=O)CSc1nc(-c2ccc(F)cc2)cc(C(F)(F)F)n1	none (no result: D1 mod, PostGolgi yeast, PostGolgi ctrl, Ecoli tolC, E coli WT exp)
COc1ccc(-c2noc(CCC(N)=O)n2)cc1OC	D1 mod 3.56 | D1 mod confirm 13684 | D1 ag no DA inactive | Isoprot counter inactive
CCOC(=O)c1oc2ccccc2c1NC(=O)c1cccc(OC)c1OC	D1 mod 15.7, PostGolgi ctrl 46.2 | D1 mod confirm 20936 | D1 ag no DA inactive | Isoprot counter active
COc1cc2nc(N(C)CCCNC(=O)C3CCCO3)nc(N)c2cc1OC (stereo not drawn)	none (no result: D1 mod, PostGolgi yeast, PostGolgi ctrl, Ecoli tolC, E coli WT exp)
Cc1cc(C)c2c(c1)-c1cc(C)nn1C(c1ccc3c(c1)OCO3)N2 (stereo not drawn)	D1 mod 4.4, PostGolgi ctrl 47 | D1 mod confirm 10424 | Isoprot counter active
CSc1nc2oc3c(c2c2nncn12)CC(C)(C)SC3	D1 mod 5.7 | D1 mod confirm 9128 | D1 ag no DA inactive | Isoprot counter inactive
C=CCNC(=O)c1cccc(C(F)(F)F)c1	none (no result: D1 mod, Ecoli tolC)
